≈ marks a conversion by molar mass, not a printed value. Where two headings read alike, the source gives them in different places.
Assays:
MDM [1] = assay: MTT cell viability assay in MDM; assay type: cell-based, human; details: for effect on mitochondrial reductase activity (MTT): 10–400 μM
[2] = Solubility in water and 1-octanol; assay type: physicochemical
Procedure, shortened: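 Excess test compound or parent nucleoside was added to water or 1-octanol to give saturated solutions. These were mixed 24 h at room temperature, then centrifuged at 14,000 × g for 10 min to remove undissolved drug. Supernatant concentration was quantified by UPLC-TUV.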

[3] = Plasma stability, animal plasma; assay type: in vitro ADME, rat, mouse; details: rodent, dog, rabbit and monkey plasma, after 24 h at 37 °C
Procedure, shortened: (§1)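 Plasma (100 μL) was spiked with 1 μM test compound at 37 °C. It was stopped at 0, 2, 6 and 24 h with 1 mL methanol and 3 min vortexing. Heat-inactivated plasma under identical conditions separated chemical from enzymatic loss. After centrifugation at 15,000 g for 10 min, supernatant was diluted in 80% methanol with internal standard. Analysed by UPLC-MS/MS.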

HIV-1ADA [4] = assay: EC50 by HIV-1 RT activity in MDM; assay type: cell-based; details: read-out: EC50 (HIV-1 RT activity)
[5] = Prodrug chemical stability at acid, alkaline and neutral pH; assay type: physicochemical; details: room temperature; for prodrug degraded: after 24 h
[6] = Plasma stability, human plasma; assay type: in vitro ADME; details: 37 °C; for chemical stability in plasma: up to 24 h, 1 μM
Procedure, shortened: as §1

HIV-1NL4–3-eGFP = assay: microbe, parasite or virus in culture; assay type: cell-based; details: Human immunodeficiency virus 1, T-cell, 240 h, read-out: EC50 (RT activity)
[7] = Pharmacokinetics and biodistribution after a single IM injection; assay type: in vivo, Sprague Dawley rats; details: rat
HIV-1ADA [8] = assay: Long-term antiretroviral efficacy in MDM; assay type: cell-based
Procedure, shortened: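 Human monocytes from leukapheresis, purified by elutriation and differentiated 7 days in DMEM with 10% heat-inactivated human serum and 1000 U/mL MCSF. MDM were exposed to 100 μM test compound for 8 h, washed, and kept drug-free with half-media changes every other day. On days 1–30 they were challenged with HIV-1ADA at MOI 0.1 for 16 h. RT activity in fluids on day 10; PFA-fixed cells stained for p24.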

MDM [9] = assay: Cellular drug uptake and retention in MDM; assay type: cell-based, human

CCCCCCCCCCCCCCCCCCCCCCOC(=O)[C@H](Cc1ccccc1)NP(=O)(OC[C@@H]1O[C@H](n2cc(F)c(N)nc2=O)CS1)Oc1ccccc1 (stereo partly drawn) [M2FTC]
effect on mitochondrial reductase activity (MTT) (MDM [1]): No effects | non-cytotoxic concentration (MTT) (MDM [1]; 24 h treatment): ≤ 100 µM | effect on cell viability (MTT) (MDM [1]; above 100 μM): slight reduction in cell viability | concentration not affecting cell viability (LiveDead staining) (CEM-ss CD4+ T-cells): ≤ 200 µM | fold improvement in octanol solubility compared to FTC ([2]; 1-octanol): 90 fold | octanol solubility ([2]; 1-octanol, saturated solution mixed 24 h): 87.56 ± 0.236 mg/mL | fold decrease in aqueous solubility compared to FTC ([2]; water): 4000 fold | aqueous solubility ([2]; water, saturated solution mixed 24 h): 0.0366 ± 0.0093 mg/mL (≈ 0.0426 mM) | degradation in plasma (in words) [3]: high | EC50 (HIV-1ADA [4]; HIV-1ADA in MDM, MOI 0.1, 10 days): 0.11 nM | prodrug degraded ([5]; acidic pH (0.1 M HCl)): 10% | prodrug degraded ([5]; alkaline pH (0.1 M NaOH)): 10% | chemical stability at neutral pH ([5]; neutral pH (water)): stable over 7 days | chemical stability in plasma ([6]; heat inactivated human plasma): over 90% | plasma stability (in words) ([6]; normal and heat inactivated human plasma, over 24 h): remained stable | chemical stability in plasma ([6]; normal human plasma): over 90%

Nc1nc(=O)n([C@@H]2CS[C@H](CO)O2)cc1F [FTC, emtricitabine]
EC50 (HIV-1NL4–3-eGFP): 25.7 nM | concentration at 7 days ([7]; male, Sprague Dawley, whole blood, intramuscular, 45 mg/kg FTC-equivalent): < 2 ng/mL | drug concentrations in blood and tissues over time (in words) ([7]; single IM 45 mg/kg): declined to undetectable levels within a day | FTC-TP levels in lymph node and spleen cells ([7]; single IM 45 mg/kg FTC equivalents, day 28 / one month): undetectable levels | drug levels in tissues (in words) ([7]; single IM 45 mg/kg, lymph nodes, spleen, liver): rapidly fell below the limit of quantitation | inhibition at 100 µM (HIV-1ADA [8]; Human immunodeficiency virus 1, 8 h, read-out: protection (viral inhibition)): 40% | viral inhibition (HIV-1ADA [8]; MDM, single 8 h treatment 100 μM, challenge at time points later than day one): no viral inhibition | effect on mitochondrial reductase activity (MTT) (MDM [1]): No effects | concentration not affecting cell viability (LiveDead staining) (CEM-ss CD4+ T-cells; human): ≤ 200 µM | solubility at 24 h ([2]; 1-octanol): 0.97 ± 0.027 mg/mL (≈ 3.92 mM) | solubility at 24 h ([2]; water): 143 ± 11.2 mg/mL (≈ 578 mM) | intracellular drug concentration (uptake) (MDM [9]; 100 μM, over 8 h): < 0.1 nmoles/10^6 cells | intracellular drug (retention) (MDM [9]; at 8 h): undetectable | EC50 (HIV-1ADA [4]; Human immunodeficiency virus 1, 240 h): 0.5 nM

From PMC6945494 (Biomaterials, 2019)
